≈ marks a conversion by molar mass, not a printed value.
Tests used:
[1] = tested on: OVCAR-3; assay: Growth inhibition of human OVCAR3 cells assessed as cell growth at 10^-5 M after 48 hrs by sulforhodamine B assay; assay type: functional; settings: OVCAR-3, 48 h, read-out: Activity
Summary of the method: (§1)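 NCI 60-cell-line primary one-dose screen. Cells were exposed to a single 10^-5 M concentration for 48 h. The end point was sulforhodamine B protein staining, read spectrophotometrically. Results are reported as percent growth of treated cells relative to untreated control cells.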

[2] = tested on: MDA-MB-468; assay: Growth inhibition of human MDA-MB-468 cells assessed as cell growth at 10^-5 M after 48 hrs by sulforhodamine B assay; assay type: functional; settings: MDA-MB-468, 48 h, read-out: Activity; summary of the method: as §1
[3] = tested on: T47D; assay: Growth inhibition of human T47D cells after 48 hrs by sulforhodamine B assay; assay type: functional
Summary of the method: (§2)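 NCI 60-cell panel, five concentrations (10-fold dilutions, 0.01–100 µM), 48 h continuous exposure; SRB protein stain read spectrophotometrically. Percent growth from time-zero, untreated-control and treated absorbances. GI50 is the concentration giving 50% lower net protein increase than control. Values beyond the tested range are reported as more or less than the highest or lowest concentration.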

[4] = tested on: SNB-75; assay: Growth inhibition of human SNB75 cells after 48 hrs by sulforhodamine B assay; assay type: functional; settings: SNB-75, 48 h; for CC50: read-out: LC50 (the source's name); summary of the method: as §2
[5] = tested on: OVCAR-5; assay: Growth inhibition of human OVCAR5 cells after 48 hrs by sulforhodamine B assay; assay type: functional; settings: OVCAR-5, 48 h
Summary of the method: (§3)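 NCI five-dose screen on the full 60-cell-line panel. Cells were given 10-fold dilutions from 10^-4 to 10^-8 M with continuous 48 h exposure, and growth was read by SRB staining. Percent growth was taken from time-zero, control and treated absorbances. GI50, TGI and LC50 were then derived, the GI50 being the concentration that gives a 50% lower net protein increase than control.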

[6] = tested on: OVCAR-4; assay: Growth inhibition of human OVCAR4 cells after 48 hrs by sulforhodamine B assay; assay type: functional; settings: OVCAR-4, 48 h; for CC50: read-out: LC50 (the source's name); summary of the method: as §3
[7] = Growth inhibition of human HCC2998 cells assessed as cell growth at 10^-5 M after 48 hrs by sulforhodamine B assay; assay type: functional; settings: HCC 2998, 48 h, read-out: Activity
Summary of the method: (§4)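 NCI 60-cell-line primary screen. Single concentration of 10^-5 M, 48 h incubation. End point by sulforhodamine B protein staining read spectrophotometrically. Reported as percent growth of treated cells relative to untreated control cells.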

[8] = tested on: A498; assay: Growth inhibition of human A498 cells assessed as cell growth at 10^-5 M after 48 hrs by sulforhodamine B assay; assay type: functional; settings: A498, 48 h, read-out: Activity; summary of the method: as §4
[9] = tested on: NCI-H23; assay: Growth inhibition of human NCI-H23 cells assessed as cell growth at 10^-5 M after 48 hrs by sulforhodamine B assay; assay type: functional; settings: NCI-H23, 48 h, read-out: Activity; summary of the method: as §1
[10] = Octanol-phosphate buffer partition coefficient, log P of the compound after 5 hrs by shake-flask method; assay type: physicochemical
Summary of the method: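 Shake-flask method: 100 µL of 0.2 mg/mL stock diluted into 1.9 mL phosphate buffer pH 7.4 plus 2 mL mutually saturated n-octanol, protected from light. Vortexed 3 min, shaken 5 h at 25 °C. Both phases assayed by UV at 272 nm; log P = log([octanol]/[aqueous]), run in triplicate.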

[11] = Aqueous solubility of the compound at pH 6.9 by UV spectroscopic analysis; assay type: physicochemical; settings: aqueous solution
Summary of the method: (§5)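 Excess solid (10 mg) shaken in buffer at pH 6.9 or 7.8, 37 °C. The filtrate was diluted into the linear calibration range and dissolved drug measured by UV absorbance at λmax 272 nm. Values are the average of at least three agreeing independent measurements.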

[12] = tested on: NCI-H460; assay: Growth inhibition of human NCI-H460 cells after 48 hrs by sulforhodamine B assay; assay type: functional; settings: NCI-H460, 48 h; for CC50: read-out: LC50 (the source's name); summary of the method: as §3
[13] = tested on: SF-268; assay: Growth inhibition of human SF268 cells after 48 hrs by sulforhodamine B assay; assay type: functional; settings: SF-268, 48 h; for CC50: read-out: LC50 (the source's name); summary of the method: as §3
[14] = tested on: OVCAR-4; assay: Growth inhibition of human OVCAR4 cells assessed as cell growth at 10^-5 M after 48 hrs by sulforhodamine B assay; assay type: functional; settings: OVCAR-4, 48 h, read-out: Activity; summary of the method: as §1
[15] = tested on: SN12C; assay: Growth inhibition of human SN12C cells after 48 hrs by sulforhodamine B assay; assay type: functional; summary of the method: as §3
[16] = tested on: KM12; assay: Growth inhibition of human KM12 cells after 48 hrs by sulforhodamine B assay; assay type: functional; settings: KM12, 48 h; for CC50: read-out: LC50 (the source's name)
Summary of the method: (§6)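 NCI 60-panel five-dose test at 10-fold dilutions, 10^-4 to 10^-8 M, with 48 h continuous exposure and SRB protein read-out. Percent growth derived from time-zero, untreated-control and treated absorbances. GI50 is the concentration where [(Ti-Tz)/(C-Tz)]×100 = 50. TGI is taken at Ti = Tz. LC50 is taken at [(Ti-Tz)/Tz]×100 = -50.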

[17] = tested on: OVCAR-8; assay: Growth inhibition of human OVCAR8 cells after 48 hrs by sulforhodamine B assay; assay type: functional; settings: OVCAR-8, 48 h; for CC50: read-out: LC50 (the source's name); summary of the method: as §3
[18] = tested on: A549; assay: Growth inhibition of human A549/ATCC cells after 48 hrs by sulforhodamine B assay; assay type: functional; settings: A549, 48 h; summary of the method: as §6
[19] = Aqueous solubility of the compound at pH 7.8 by UV spectroscopic analysis; assay type: physicochemical; settings: aqueous solution; summary of the method: as §5
[20] = tested on: UO-31; assay: Growth inhibition of human UO31 cells after 48 hrs by sulforhodamine B assay; assay type: functional; settings: UO-31, 48 h; summary of the method: as §2
[21] = tested on: NCI-H522; assay: Growth inhibition of human NCI-H522 cells assessed as cell growth at 10^-5 M after 48 hrs by sulforhodamine B assay; assay type: functional; settings: NCI-H522, 48 h, read-out: Activity; summary of the method: as §1

O=C(CN1CCN(c2cc3c(cc2F)c(=O)c(C(=O)O)cn3C2CC2)CC1)Nc1ccc(C(=O)/C=C/c2ccccc2)cc1
growth at 10 µM [1]: 54.9% | growth at 10 µM [2]: 33.8% | GI50 [3]: 6.66 µM | LC50 (concentration killing 50% of the cells present at time zero) [3]: > 100 µM | TGI [3]: > 100 µM | GI50 [4]: 3.22 µM | TGI [4]: > 100 µM | CC50 [4]: > 100 µM | GI50 [5]: 5.35 µM | LC50 [5]: > 100 µM | TGI [5]: > 100 µM | GI50 [6]: 9.47 µM | TGI [6]: > 100 µM | CC50 [6]: > 100 µM | growth at 10 µM [7]: 70.1% | growth at 10 µM [8]: 57.7% | growth at 10 µM [9]: 24% | logP at 5 h [10]: 1.29 | solubility [11]: 2.73 µg/mL (≈ 4.59 µM) | GI50 [12]: 3.17 µM | TGI [12]: > 100 µM | CC50 [12]: > 100 µM | GI50 [13]: 4.13 µM | TGI [13]: > 100 µM | CC50 [13]: > 100 µM | growth at 10 µM [14]: 86.4% | GI50 [15]: 3.02 µM | LC50 (lethal concentration, 50% net cell kill) [15]: > 100 µM | TGI [15]: > 100 µM | GI50 [16]: 4.11 µM | TGI [16]: > 100 µM | CC50 [16]: > 100 µM | GI50 [17]: 3.07 µM | TGI [17]: > 100 µM | CC50 [17]: > 100 µM | GI50 [18]: 2.41 µM | LC50 (concentration giving 50% net cell kill) [18]: > 100 µM | solubility [19]: 2.53 µg/mL (≈ 4.25 µM) | GI50 [20]: 2.78 µM | LC50 (concentration killing 50% of cells) [20]: > 100 µM | TGI [20]: 45.4 µM | growth at 10 µM [21]: 10.6%

COc1cc(/C=C/C(=O)c2ccc(NC(=O)CN3CCN(c4cc5c(cc4F)c(=O)c(C(=O)O)cn5C4CC4)CC3)cc2)cc(OC)c1OC
growth at 10 µM [1]: -25.8% | growth at 10 µM [2]: -1.82% | GI50 [3]: 2.4 µM | LC50 (concentration killing 50% of the cells present at time zero) [3]: > 100 µM | TGI [3]: > 100 µM | GI50 [4]: 5.75 µM | TGI [4]: > 100 µM | CC50 [4]: > 100 µM | GI50 [5]: 1.87 µM | LC50 [5]: > 100 µM | TGI [5]: 7.36 µM | GI50 [6]: 1.61 µM | TGI [6]: 84.6 µM | CC50 [6]: > 100 µM | growth at 10 µM [7]: -11.6% | growth at 10 µM [8]: -43.8% | growth at 10 µM [9]: -35.6% | logP at 5 h [10]: 0.753 | solubility [11]: 2.13 µg/mL (≈ 3.11 µM) | GI50 [12]: 0.37 µM | TGI [12]: 3.79 µM | CC50 [12]: > 100 µM | GI50 [13]: 1.06 µM | TGI [13]: 61.2 µM | CC50 [13]: > 100 µM | growth at 10 µM [14]: 16.4% | GI50 [15]: 0.53 µM | LC50 (lethal concentration, 50% net cell kill) [15]: > 100 µM | TGI [15]: 12.2 µM | GI50 [16]: 0.53 µM | TGI [16]: 3.17 µM | CC50 [16]: > 100 µM | GI50 [17]: 0.34 µM | TGI [17]: 26.7 µM | CC50 [17]: > 100 µM | GI50 [18]: 0.37 µM | LC50 (concentration giving 50% net cell kill) [18]: > 100 µM | TGI [18]: 2.14 µM | solubility [19]: 2.01 µg/mL (≈ 2.94 µM) | GI50 [20]: 1.17 µM | LC50 (concentration killing 50% of cells) [20]: > 100 µM | TGI [20]: 6.8 µM | growth at 10 µM [21]: -71.5%
